Hits are enriched below; roughly 2.1% of the tested compounds scored in any of these assays.
p97 ATPase inh = inhibitors of human p97 ATPase, primary screen, biochemical; actives 0.42% (n = 220,000); Transitional endoplasmic reticulum ATPase (Homo sapiens), P55072; inhibition, % at 8 µM; AID 1481, 2009; recombinant p97 ATPase, Kinase-Glo ATP luminescence, 3 h; in the data active means inhibition above about 15%
Hck Nef HTS = inhibitors of Nef-activated human Hck kinase, primary screen, biochemical, Z-Lyte FRET, 384-well, Hck-YEEI | AID 463187, 2010 | Tyrosine-protein kinase HCK (Homo sapiens), P08631 | actives 0.68% (n = 220,000) | Recombinant Hck-YEEI plus Nef, Z-Lyte FRET kinase assay | inhibition, % at 20 µM;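 active means Hck-Nef kinase inhibition above about 50%, limit read from the data; inactive means inhibition below that limit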
Tb hexokinase = Trypanosoma brucei hexokinase 1 inhibitors, primary screen, biochemical, G6PDH-coupled NADH absorbance, MLSCN library | recombinant TbHK1, G6PDH-coupled NADH A340 | inhibition, % at 10 µM | actives 0.11% (n = 220,000);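 active means inhibition of 50% or more in the single-dose primary screen; inactive means inhibition below 50%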
RanGTP-Impb inh = inhibitors of RanGTP-importin-beta interaction, primary screen, biochemical, FRET, CFP-Ran, YFP-importin-beta, homogeneous; actives 1.1% (n = 300,000); inhibition, % (test concentration not listed); Ran GTPase (GTP-bound) - importin-beta complex; cell-free CFP-Ran/YFP-importin-beta FRET ratio; AID 2216, 2009;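 active means more than half of the replicate wells show a fall in the fluorescence ratio signal beyond about 16%, limit read from the data, passing the limit was not always enough; inconclusive means exactly half of the replicate wells pass the set limit; inactive means fewer than half of replicates pass the limit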
Runt-SMMHC FRET = inhibitors of RUNX1 Runt–CBFb-SMMHC binding, primary screen, biochemical, FRET, Cerulean-Runt, Venus-CBFb-SMMHC, uHTS; AID 1434, 2008; inhibition, % at 20 µM; actives 0.74% (n = 220,000); Cerulean-Runt/Venus-CBFb-SMMHC FRET ratio 530/480, 1 h;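 active means mean inhibition across duplicate retests at 20 µM reaching about 50%, limit read from the data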;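 further: inhibitors lower the FRET ratio by blocking Runt binding to CBFb-SMMHC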
Target sequence (Q01196 whole entry, looked up): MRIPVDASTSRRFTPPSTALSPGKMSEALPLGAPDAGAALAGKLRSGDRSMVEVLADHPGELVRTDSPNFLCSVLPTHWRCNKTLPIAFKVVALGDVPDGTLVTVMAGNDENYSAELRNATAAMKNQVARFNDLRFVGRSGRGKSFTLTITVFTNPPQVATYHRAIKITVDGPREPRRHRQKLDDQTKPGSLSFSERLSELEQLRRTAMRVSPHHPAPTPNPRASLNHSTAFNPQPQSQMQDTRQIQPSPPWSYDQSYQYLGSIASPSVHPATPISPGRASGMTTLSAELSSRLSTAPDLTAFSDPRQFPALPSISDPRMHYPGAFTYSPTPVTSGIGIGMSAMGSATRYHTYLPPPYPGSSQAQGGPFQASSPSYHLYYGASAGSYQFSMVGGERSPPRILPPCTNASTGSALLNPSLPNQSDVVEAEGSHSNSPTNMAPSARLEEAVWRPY
Target sequence (Q13951 whole entry, looked up): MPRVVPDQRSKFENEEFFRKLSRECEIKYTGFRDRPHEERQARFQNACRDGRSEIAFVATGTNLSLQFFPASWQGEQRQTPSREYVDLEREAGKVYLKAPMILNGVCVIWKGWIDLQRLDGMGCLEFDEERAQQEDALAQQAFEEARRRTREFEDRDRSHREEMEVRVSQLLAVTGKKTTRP
Runt-CBFb FRET = inhibitors of RUNX1 Runt–CBFb binding, primary screen, biochemical, FRET, Cerulean-Runt, Venus-CBFb, uHTS | Cerulean-Runt/Venus-CBFb FRET ratio 530/480, 1 h | inhibition, % at 20 µM | actives 0.46% (n = 220,000) | AID 1496, 2009;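 active means inhibition over about 50% at 20 µM in the single-dose screen, limit read from the data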
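Schedule: protein complex preformed 1 h, compound exposure 1 h, room temperature, dark; test system: Cerulean-labeled Runt domain protein; amount: 100 nM per protein; buffer or medium: Tris 50 mM pH 7.5, KCl, K2SO4, 0.01% BSA; read-out: loss of energy transfer signal; detection: FRET fluorescence; controls: 5 µM unlabeled CBFb as full-inhibition high control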
YIC counter = YIC intramolecular FRET probe signal interference, dose response, counter-screen for RanGTP-importin-beta inhibitor project, biochemical, fluorescence FRET. shares compounds with RanGTP-Impb inh. Purified YIC probe, intramolecular FRET ratio YFP/CFP. AID 435026, 2010. actives 40% (n = 1,000). IC50, µM;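 active means fitted half-maximal inhibitory concentration no more than tenfold above the top dose tested; inconclusive means flat fit with 30 to 70% activity, or poor fit; inactive means half-maximal concentration beyond tenfold above the top dose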
Each line names hits and unclear results; the compound was inactive in the other large screens (follow-up assays come after a bar, where shown).

CCOC(=O)c1ccc(-c2ccc3c(=O)c4ccccc4n(C)c3c2)cc1F	RanGTP-Impb inh 43.7 (no result: p97 ATPase inh, Hck Nef HTS, Tb hexokinase, Runt-SMMHC FRET, Runt-CBFb FRET) | YIC counter 1.29
COc1cc(CC(NC(C)=O)C(=O)NC2CCN(C(=O)Nc3ccc(C)cc3)CC2)cc(OC)c1 (stereo unspecified)	none (no result: p97 ATPase inh, Hck Nef HTS, Tb hexokinase, Runt-SMMHC FRET, Runt-CBFb FRET)
CCCCn1c(=O)nc2n(-c3ccc(OC)cc3)c3ccccc3cc-2c1=O	none
CC1(C(=O)O)C=CCN1C(=O)c1ccccc1 (stereo unspecified)	RanGTP-Impb inh 19 | YIC counter inactive
Cc1c(N=Cc2c(O)n(Cc3ccco3)c(=O)c3ccccc23)c(=O)n(-c2ccccc2)n1C	RanGTP-Impb inh 22 | YIC counter 23
CC(C)=CCC/C(C)=C/CC/C(C)=C/CC/C(C)=C/CC1=C(C)C(=O)c2ccccc2C1=O	none (no result: p97 ATPase inh)
O=C(NNC(=S)NC(=O)c1ccccc1[N+](=O)[O-])c1ccccc1O	RanGTP-Impb inh 19 | YIC counter inactive
Cc1cc(N2C(=O)C(O)=C(C(=O)c3cc4ccccc4o3)C2c2cccc(Cl)c2)no1 (stereo unspecified)	RanGTP-Impb inh 25 (no result: p97 ATPase inh, Hck Nef HTS, Tb hexokinase, Runt-SMMHC FRET, Runt-CBFb FRET) | YIC counter 7.4
Cc1occc1-c1nnc(SCC(=O)c2ccc(Cl)cc2)n1C	none
O=c1cc(N2CCc3ccccc3C2)[nH]c(=O)n1C1CCCCC1	RanGTP-Impb inh 54 | YIC counter inactive
CCNc1oc(-c2ccccc2F)nc1S(=O)(=O)c1ccccc1	none (no result: p97 ATPase inh, Hck Nef HTS, Tb hexokinase, Runt-SMMHC FRET, Runt-CBFb FRET)
OCCNc1nc(-c2ccccc2)c2ccccc2n1	none
Cn1cc(C(=O)c2cccc(Cl)c2)cc1/C=N\O	none
O=C(CSc1ccc(F)cc1)Nc1ccc(Br)cc1	none
CC(C)CCNC(=O)C(c1ccco1)N(Cc1ccc(F)cc1)C(=O)c1snc(C(N)=O)c1N (stereo unspecified)	RanGTP-Impb inh 28.7 | YIC counter inactive
CCN(CC)c1ccc(/C=N/NC(=O)c2ccc3nc[nH]c3c2)c(O)c1	RanGTP-Impb inh 38, Runt-SMMHC FRET 62 | YIC counter 13
O=C(c1ccccc1)c1cc2ccc(O)cc2oc1=O	Hck Nef HTS 69, RanGTP-Impb inh 27, Runt-SMMHC FRET 174 (not shown: Runt-CBFb FRET) | YIC counter 18
O=C(Nc1cccc(-c2nc3ccccc3s2)c1)c1cccs1	RanGTP-Impb inh 25 | YIC counter inactive
CC1CCN(c2nc3ccccc3nc2C(C#N)C(=O)OC2CCCCC2)CC1 (stereo unspecified)	RanGTP-Impb inh 19.7 | YIC counter 14.5
Cc1c(CC(=O)O)c(=O)oc2c(C)c3occ(-c4ccc(F)cc4)c3cc12	RanGTP-Impb inh 24 (no result: p97 ATPase inh, Hck Nef HTS, Tb hexokinase, Runt-SMMHC FRET, Runt-CBFb FRET) | YIC counter inactive
Cc1noc(C)c1NC(=O)Nc1ccc2c(c1)C(=O)N([C@H](C)CO)C[C@@H](C)[C@@H](CN(C)C(=O)Nc1c(C)noc1C)OCCCC[C@@H](C)O2	none (no result: p97 ATPase inh, Hck Nef HTS, Tb hexokinase, RanGTP-Impb inh, Runt-SMMHC FRET, Runt-CBFb FRET) | YIC counter inactive
Cc1cccc(C(=O)N/C(=C\c2ccc(C)o2)C(=O)O)c1	none
NC(=O)c1c(NC(=O)CN2C(=O)NC(Cc3ccccc3)C2=O)sc2c1CCC2 (stereo unspecified)	none
COc1ccc(N=Cc2sc(O)c3ccccc23)cc1	none
CN(CC(=O)Nn1cnnc1)S(=O)(=O)c1ccccc1	none
COc1ccc(/C=C2\Oc3cc(OC(=O)N4CCOCC4)ccc3C2=O)c(OC)c1	none
COc1cc(C2C3CN(C)CC=C3C(C#N)=C(N)C2(C#N)C#N)ccc1OC(C)C (stereo unspecified)	RanGTP-Impb inh 38.6, Runt-CBFb FRET 88.3 | YIC counter 3.34
O=C(O)CN1C(=O)SC(Nc2ccc(Cl)cc2)C1=O (stereo unspecified)	none
Cc1ccccc1C(=O)N1CCN(c2ccc(NC(=O)Cc3ccccc3)cc2)CC1	none (no result: p97 ATPase inh, Hck Nef HTS, Tb hexokinase, Runt-SMMHC FRET, Runt-CBFb FRET)
Cc1cccc(C(=O)Nc2sc(C)c(-c3ccccc3)c2C#N)c1	RanGTP-Impb inh 38.9 | YIC counter inactive
CCCCn1c(=O)nc2n(-c3ccc(C)cc3)c3ccccc3cc-2c1=O	RanGTP-Impb inh 60, Runt-SMMHC FRET 82, Runt-CBFb FRET 54
COCCNc1cc(C)nc2c(-c3ccccc3OC)c(C)nn12	none
O=C(c1ccc(F)cc1)C1CCN(C(=O)NCc2ccccc2)CC1	none
CC(C)Cc1ccc(CN2CCC(n3nccc3NC(=O)C3CCCC3)CC2)cc1	RanGTP-Impb inh 21.6 (no result: p97 ATPase inh, Hck Nef HTS, Tb hexokinase, Runt-SMMHC FRET, Runt-CBFb FRET) | YIC counter inactive
Cc1ccc(-c2ccc(/C=C3/NC(=O)NC3=O)o2)cc1[N+](=O)[O-]	none
C[C@@H]1CCCCO[C@@H](CN(C)C(=O)CCC(F)(F)F)[C@@H](C)CN([C@@H](C)CO)C(=O)c2cc(NC(=O)CCC(F)(F)F)ccc2O1	none (no result: p97 ATPase inh, Hck Nef HTS, Tb hexokinase, RanGTP-Impb inh, Runt-SMMHC FRET, Runt-CBFb FRET) | YIC counter inactive
Nc1nc(N2CCOCC2)nc(N(c2ccccc2)c2ccccc2)n1	RanGTP-Impb inh 20.7 | YIC counter inactive
Cc1ccc(C(=O)NCc2ccco2)cc1S(=O)(=O)N1CCOCC1	RanGTP-Impb inh 25 (no result: Runt-CBFb FRET) | YIC counter inactive
COc1cc(C2C(C#N)=C(N)OC3=C2C(=O)CC(C)(C)C3)c([N+](=O)[O-])cc1OC (stereo unspecified)	none (no result: Runt-CBFb FRET)
Cc1c(/C=N\NC(=O)C2COc3ccccc3O2)c2ccccc2n1C (stereo unspecified)	RanGTP-Impb inh 23 | YIC counter inactive
CC1CCC(NC(=O)CNC(=O)c2cccs2)CC1 (stereo unspecified)	none (no result: p97 ATPase inh, Hck Nef HTS, Tb hexokinase, Runt-SMMHC FRET, Runt-CBFb FRET)
O=C(O)c1cc(NN=C2c3ccccc3-c3ccccc32)ccc1Cl	none (no result: p97 ATPase inh, Hck Nef HTS, Tb hexokinase, Runt-SMMHC FRET, Runt-CBFb FRET)
COc1ccccc1C#Cc1ccc2c(=O)c3ccccc3n(C)c2c1	RanGTP-Impb inh 40 (no result: p97 ATPase inh, Hck Nef HTS, Tb hexokinase, Runt-SMMHC FRET, Runt-CBFb FRET) | YIC counter 0.72
CC(=O)N1c2ccc(S(=O)(=O)N3CCC(C(=O)Nc4cccc(Cl)c4)CC3)cc2CC1C (stereo unspecified)	RanGTP-Impb inh 25 (no result: p97 ATPase inh, Hck Nef HTS, Tb hexokinase, Runt-SMMHC FRET, Runt-CBFb FRET) | YIC counter inactive

Source: PubChem
